Results gathered from unrelated publications.
Compare with care: the assays were run in different laboratories.
Target: Dual specificity tyrosine-phosphorylation-regulated kinase 4 (DYRK4, Homo sapiens, UniProt Q9NR20)
Residues used in one study (Q9NR20 1-520): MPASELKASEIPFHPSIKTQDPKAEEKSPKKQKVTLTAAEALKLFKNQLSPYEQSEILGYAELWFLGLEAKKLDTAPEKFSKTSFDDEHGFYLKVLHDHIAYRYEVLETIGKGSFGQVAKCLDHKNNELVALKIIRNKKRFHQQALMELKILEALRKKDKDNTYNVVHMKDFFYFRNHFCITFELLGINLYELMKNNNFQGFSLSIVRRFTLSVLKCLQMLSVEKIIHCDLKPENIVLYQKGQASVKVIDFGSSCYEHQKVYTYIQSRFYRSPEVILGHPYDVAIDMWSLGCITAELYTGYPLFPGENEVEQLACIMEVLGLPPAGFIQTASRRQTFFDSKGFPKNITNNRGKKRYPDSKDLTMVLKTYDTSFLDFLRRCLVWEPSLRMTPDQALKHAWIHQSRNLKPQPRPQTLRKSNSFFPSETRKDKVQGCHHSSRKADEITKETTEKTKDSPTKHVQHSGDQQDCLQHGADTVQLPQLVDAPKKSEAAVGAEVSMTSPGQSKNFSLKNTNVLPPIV

SMILES | test | conditions | measurement | value
CC(C)(C)c1nc2c(s1)c1nc(N)ncc1c1ccc(NS(=O)(=O)c3c(F)cccc3F)c(F)c12 | enzyme activity, inhibitor, radiometric | 1 µM | remaining activity | 92%
Cn1cc(-c2cccc(N3CCc4c(sc5c4CC(C)(C)C5)C3=O)c2CO)cc(Nc2ccncn2)c1=O | enzyme activity, inhibitor | 1 µM | inhibition | 2%
CC(C)(O)[C@H]1CC[C@H](Nc2ccc3ncc(-c4cccc(C(F)(F)F)c4)n3n2)CC1 | enzyme activity, inhibitor | 1 µM | remaining activity | 97.3%
COc1cc2ncnc(Nc3ccc(Oc4ccccc4)c(C)c3C)c2cc1OC | enzyme activity, inhibitor | 1 µM | inhibition | -1%
O=C1Nc2ccc(Cl)cc2C1=Cc1cc(Cl)c(O)c(Cl)c1 | cell-free assay | 0.5 µM | remaining signal | 95.7%
Cn1cnc(Br)c1C1=CN(c2ncnc3[nH]cnc23)CCS1 | enzyme activity, inhibitor, radiometric | 50 nM | inhibition | 14.9%
COc1cc(-c2cc(-c3ccc(N4CCNCC4)cc3)cnc2C)cc(OC)c1OC | enzyme activity, inhibitor | 0.1 µM | inhibition | 2%
CC(C)(C)c1nc(-c2cccc(NS(=O)(=O)c3c(F)cccc3F)c2F)c(-c2ccnc(N)n2)s1 | enzyme activity, inhibitor, radiometric | 1 µM | remaining activity | 38%
CCCS(=O)(=O)Nc1ccc(F)c(C(=O)c2c[nH]c3ncc(-c4ccc(Cl)cc4)cc23)c1F | enzyme activity, inhibitor | 1 µM | inhibition | < 10%
Cn1cc(-c2cc(F)cc(N3CCn4c(cc5c4CCCC5)C3=O)c2CO)cc(Nc2ccc(N3CCN(C4COC4)CC3)cn2)c1=O | enzyme activity, inhibitor | 0.1 µM | inhibition | 5%
O=C(Nc1cnn(-c2csc(C(=O)NC3COC3)c2)c1)Nc1ccccc1Cl | enzyme activity, inhibitor | 5 µM | remaining activity | 94.6%
O=C1NC(=O)c2cc(Nc3ccc(F)cc3)c(Nc3ccc(F)cc3)cc21 | cell-free assay | 0.5 µM | remaining signal | 98.6%
O=C(Nc1cnn(-c2csc(C(=O)NC3COC3)c2)c1)Nc1c(F)cccc1Cl | enzyme activity, inhibitor | 5 µM | remaining activity | 96.2%
COc1cc2ncnc(Nc3ccc(Oc4ccccc4)cc3C)c2cc1OC | enzyme activity, inhibitor | 1 µM | inhibition | 0%
